Assay outcomes deposited in PubChem by several laboratories.
A selection: hits, their analogues and other compounds. The true share with any hit is near 2.6%.
SENP8 block-1: SENP8 protease inhibition | AID 2540 | Q96LD8 | purified SENP8, Z-RLRGG-aminoluciferin cleavage, luminescence | 1.2% of 330,000 active | inhibition, % at 10 µM; in the data active = inhibition above about 50%
SENP1 FRET inh: inhibitors of human SENP1 SUMO protease catalytic domain. inhibition, % at 10 µM. recombinant SENP1 catalytic domain, CyPet-SUMO1-YPet FRET cleavage. AID 624204. 0.21% of 360,000 active. Q9P0U3;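 active = inhibition at least 30% at 10 µM, raw YFP signal under a set limit, fluorescence ratio 0.5 to 1.5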;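 note: 0% = enzyme with DMSO and 100% = no enzyme wells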
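system = hSENP1 catalytic domain, recombinant | reagent = SFCypet-SUMO1-SFYpet substrate at 25 nM | doses = one dose per compound, 10 µM, 0.5% DMSO | incubation = enzyme reaction for 50 min at room temperature, dark | measured by = FRET, CFP and YFP emission | controls = no-enzyme low, enzyme-DMSO high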
SENP8 block-2: SENP8 (human) protease inhibition. Q96LD8. recombinant SENP8, Nedd8 substrate fluorescence. inhibition, % at 20 µM. 0.64% of 360,000 active; in the data active = inhibition mostly above about 40%, no sharp cut-off; inactive = mostly below about 27%
SENP6 block: blocks the human protease SENP6; Q9GZR1; Recombinant SENP6 catalytic domain, aminoluciferin luminescence; inhibition, % at 10 µM; 1.8% of 330,000 active; AID 2599;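 active = inhibition above about 50% at the single tested dose, limit read from the data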;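 note: plate controls were DMSO wells with enzyme for no effect and DMSO wells lacking enzyme for full effect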
Platelet DG rel: modulates dense granule release in human platelets | human platelet-rich plasma, SFLLRN dense granule ATP release, luminescence | inhibition, %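 (compounds screened at 7.5 µM in platelet-rich plasma)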 | 0.22% of 300,000 active | AID 1663;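 active = mean replicate score, as percent of positive control, at or above 50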
SENP7 inh: inhibitors of human SENP7 protease. Q9BQF6. recombinant SENP7, Z-RLRGG-aminoluciferin luminescence, 40 min. inhibition, % at 5 µM. 1.5% of 330,000 active;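 active = inhibition above about 50% at the single test dose, limit read from the data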;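 note: plate controls were DMSO with enzyme for no effect and no enzyme buffer wells for full effect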
Target sequence (Q9BQF6 706-1050 limits assumed): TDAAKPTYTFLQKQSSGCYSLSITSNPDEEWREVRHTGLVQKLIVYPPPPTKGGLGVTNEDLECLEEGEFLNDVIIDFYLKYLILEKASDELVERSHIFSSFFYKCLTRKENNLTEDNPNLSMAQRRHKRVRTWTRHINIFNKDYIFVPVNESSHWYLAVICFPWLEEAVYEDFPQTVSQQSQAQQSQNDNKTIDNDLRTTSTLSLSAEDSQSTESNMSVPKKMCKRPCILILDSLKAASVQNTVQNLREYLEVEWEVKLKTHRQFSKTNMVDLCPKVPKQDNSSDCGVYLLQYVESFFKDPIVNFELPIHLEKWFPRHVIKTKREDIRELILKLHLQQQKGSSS
SENP8 conf: confirmation of human SENP8 protease inhibitors; shares compounds with SENP7 inh; Recombinant SENP8, Z-RLRGG-aminoluciferin luminescence, 60 min; inhibition, % at 12.5 µM; 40% of 6,200 active;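 active = mean inhibition across replicates above about 50%, limit read from the data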
SENP6 confirm: confirmation of human SENP6 protease inhibitors | inhibition, % at 12.5 µM | AID 488915 | recombinant SENP6, Z-RLRGG-aminoluciferin luminescence | 58% of 6,200 active | shares compounds with SENP7 inh
SENP7 conf: confirmation of human SENP7 protease inhibitors; shares compounds with SENP7 inh; recombinant SENP7, Z-RLRGG-aminoluciferin luminescence, 40 min; inhibition, % at 12.5 µM; 69% of 6,200 active; AID 488917
Casp3 SENP sel: inhibits human caspase-3 in SENP selectivity test; shares compounds with SENP7 inh; purified caspase-3, Z-DEVD-aminoluciferin luminescence, 60 min; inhibition, % at 12.5 µM; 60% of 6,200 active; AID 488918;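 active = mean inhibition above about 50%, limit read from the data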;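 note: plate controls were enzyme with DMSO for no effect and wells without caspase-3 for full effect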
Target sequence (P42574 28-227 limits assumed): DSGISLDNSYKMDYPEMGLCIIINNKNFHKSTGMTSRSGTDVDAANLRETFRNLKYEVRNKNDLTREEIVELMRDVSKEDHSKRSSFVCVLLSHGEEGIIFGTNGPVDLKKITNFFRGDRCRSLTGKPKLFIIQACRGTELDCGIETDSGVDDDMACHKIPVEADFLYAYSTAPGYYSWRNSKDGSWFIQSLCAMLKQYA
SENP luc ctr: counter-screen for SENP inhibitors: luminescence interference; shares compounds with SENP7 inh; Pre-incubated SENP8/Z-RLRGG-aminoluciferin, luciferase luminescence interference; AID 488919; 39% of 6,200 active; inhibition, % at 12.5 µM;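 active = mean inhibition above about 50% when retested at one dose, limit read from the data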;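 note: plate controls were DMSO wells with completed reaction for no effect and substrate without enzyme for full effect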
The depositor's hits bear a star; x = no result given.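 Rule for the calls, unless noted: active = mean inhibition above about 50% in the one-dose retest (limit read from the data); inactive = the rest.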

SMILES	SENP8 block-1	SENP1 FRET inh	SENP8 block-2	SENP6 block	Platelet DG rel	SENP7 inh	SENP8 conf	SENP6 confirm	SENP7 conf	Casp3 SENP sel	SENP luc ctr
Cn1c(CNc2ccc(Br)cc2)nc2ccccc21	59*	1	9	70*	4	72*	-3	63*	87*	63*	70*
CCCNC(=O)C1(C)CCN(C(=O)COCc2ccccc2)C1 (stereo not drawn)	x	-1	12	x	x	x	x	x	x	x	x
COc1cc(C(=O)NCC2(c3ccccc3)CCCC2)cc(OC)c1OC	-2	0	13	5	4	-10	x	x	x	x	x
c1csc(-c2nc(-c3ccc(-c4ccon4)s3)no2)c1	44	-14	-231	51*	9	88*	4	16	15	24	8
O=C1N(c2ccccc2)CCN1c1ccccc1	70*	0	22	83*	0	89*	25	10	-6	-2	0
O=C(O)c1ccc(N/N=C/c2cc(Br)cs2)cc1	97*	-30	-29	99*	21	100*	98*	99*	102*	46	97*
COC(=O)C1N[C@@H]([C@@H](NC(=O)COc2ccccc2)C(=O)NCc2ccc(OC)cc2)SC1(C)C (stereo partly drawn)	-13	2	-5	-16	-1	33	x	x	x	x	x
CN(CC(=O)Nc1sccc1C(N)=O)S(=O)(=O)c1ccc(Cl)cc1	2	-11	-10	-2	x	11	x	x	x	x	x
O=C(O)c1cc(N/N=C/c2ccncc2)ccc1Cl	37	0	-208	60*	6	41	58*	54*	85*	25	72*
Cc1ccc(/C=N/Nc2cccc3cccnc23)c(O)c1	70*	-69	-54	78*	10	92*	86*	93*	78*	77*	58*
O=C(Nc1ccc2c(c1)CCCN2C(=O)c1ccccc1)c1ccccc1	78*	3	8	84*	47	83*	12	85*	97*	85*	67*
Cc1oc2c(c1C(=O)c1ccccc1)C(=O)C(=O)c1ccccc1-2	65*	21	99*	83*	-11	42	-4	72*	49	5	-1
CCn1c(SCC(=O)O)nnc1-c1ccccc1	-2	2	24	2	1	-10	x	x	x	x	x
Cc1occc1C(=O)Nc1cc(C(C)(C)C)on1	93*	-2	21	96*	56*	97*	93*	95*	102*	97*	95*
Cc1csc(NC(=O)c2ccoc2C)n1	75*	-7	-19	90*	9	89*	82*	82*	96*	93*	82*
O=C(O)c1cc(N=Cc2c(O)c3ccccc3oc2=O)ccc1O	74*	-30	-282	94*	6	91*	93*	86*	101*	38	95*
O=C(C1CC(c2ccc(F)cc2)=NO1)N1CCc2ccccc2C1 (stereo not drawn)	-6	3	21	1	4	2	x	x	x	x	x
COc1ccccc1C(=O)C1CCCN(C(=O)c2ccco2)C1 (stereo not drawn)	4	3	13	-4	4	-1	x	x	x	x	x
Oc1ccc(/C=N/N2CCCCC2)c(O)c1O	20	38*	52*	56*	3	11	-4	8	5	3	1
C#Cc1cccc(N2C(=O)C3C4C=CC(C3C2=O)C2C(=O)N(c3cccc(C#C)c3)C(=O)C42)c1 (stereo not drawn)	x	-1	2	x	x	x	x	x	x	x	x
O=S(=O)(O)c1cccc(N=Nc2c(O)ccc3ccccc23)c1	94*	13	24	99*	17	92*	98*	99*	102*	97*	96*
Cc1ccc2nc(-c3ccc4c(c3)NC(=O)CO4)cn2c1	-6	-4	-199	-13	-1	1	x	x	x	x	x
CC1CCN(C2=C(NS(=O)(=O)c3ccccc3)C(=O)c3ccccc3C2=O)CC1	17	-1	33	49	15	17	x	x	x	x	x
Cc1cc(C)c(S(=O)(=O)Nc2cc(SCC(=O)O)c(O)c3ccccc23)cc1C	x	x	x	x	-6	x	x	x	x	x	x
CCCCn1c(N)c(N(CCOC)C(=O)CCS(=O)(=O)c2ccc(Cl)cc2)c(=O)[nH]c1=O	0	-3	-32	-16	-2	-11	x	x	x	x	x
SMILES	SENP8 block-1	SENP1 FRET inh	SENP8 block-2	SENP6 block	Platelet DG rel	SENP7 inh	SENP8 conf	SENP6 confirm	SENP7 conf	Casp3 SENP sel	SENP luc ctr
COc1ccc(-c2nc(CS(=O)CC(=O)NCc3ccc(Cl)cc3)c(C)o2)cc1OC (stereo not drawn)	4	2	2	-9	-1	-4	x	x	x	x	x
Cc1ccc(C(=O)CSc2ncnc3ccccc23)o1	-25	-173	-7	33	6	37	x	x	x	x	x
CN(C)c1cccc(C(=O)Nc2nc3ccccc3[nH]2)c1	37	-2	-193	33	11	65*	41	44	81*	73*	43
Cc1ccc(Nc2nc(Cl)c(C=O)s2)cc1Cl	93*	-28	-365	94*	5	87*	69*	96*	85*	52*	10
Cc1ccc2nc(-c3ccccc3N)[nH]c2c1	90*	-1	-437	93*	20	95*	32	96*	102*	91*	90*
COCCN(CC(=O)Nc1ccccc1C(F)(F)F)C(=O)c1ccc(-n2cccn2)cc1	2	-2	-5	-5	x	5	x	x	x	x	x
O=C(CSc1n[nH]c(=O)n1C1CC1)Nc1ccc(Cl)c(Cl)c1	-4	0	5	-14	-1	-8	x	x	x	x	x
O=C(N/N=C/c1ccc(OC(=O)c2cccs2)cc1)c1cccc(F)c1	3	1	17	16	-2	72*	-9	-4	-4	25	4
CCOC(=O)c1sc(NNC(=O)c2ccc(C)cc2)nc1C	-4	-12	5	-18	-5	-10	x	x	x	x	x
CCCOc1ccc(CSc2nc3ccccc3[nH]2)cc1	88*	2	16	91*	3	95*	92*	97*	102*	88*	58*
O=C(Nc1ccc2c(c1)CCC2)c1ccc(Br)o1	79*	0	24	90*	6	89*	88*	87*	99*	86*	87*
C/C(=N/O)c1no[n+]([O-])c1/C(C)=N\O	-5	2	28	-27	12	2	x	x	x	x	x
O=C(O)COc1ccc2occ(C(=O)c3ccccc3)c2c1	12	2	24	36	x	12	x	x	x	x	x
COc1cccc(C=NNc2ccc([N+](=O)[O-])cn2)c1OC	x	-30	-186	x	x	x	x	x	x	x	x
C=CCn1c(SCn2nnc3ccccc3c2=O)nc2scc(-c3cccs3)c2c1=O	-1	3	10	-4	6	74*	7	6	2	1	3
